Measurements: ChEMBL document CHEMBL1130338, “(E)- and (Z)-7-arylidenenaltrexones: synthesis and opioid receptor radioligand displacement assays” (J Med Chem, 1997)

Tests used:
[1] = target: Kappa-type opioid receptor (Cavia porcellus, UniProt P41144); assay: Binding affinity was determined in a crude membrane preparation from guinea pig brain by displacement of [3H]U-69593 from Opioid receptor kappa 1; assay type: cell membranes
How it was run: (§1)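 Guinea pig brain (less cerebellum) homogenized in 0.05 M Tris pH 7.4, pelleted at 25000g (4 °C, 20 min), stored in 0.32 M sucrose at –70 °C. Diluted 1:60, giving 0.8–1.5 mg protein/mL. Radioligands at 1.0 nM ([3H]DAMGO μ, [3H]DPDPE δ, [3H]U69,593 κ). Test ligand in duplicate at nine concentrations, 1.0–1000 nM. Nonspecific binding with 10 μM naloxone. Incubated 60 min at 25 °C, then filtered and counted. Ki from IC50 via Cheng–Prusoff using KD measured in this homogenate.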

[2] = target: Opioid receptors; mu & delta (UniProt P41143+P35372); assay: Selectivity ratio measured in terms of delta opioid receptor to the mu opioid receptor; assay type: protein assay; details: Cavia porcellus
Mu-type opioid receptor = Mu-type opioid receptor (Cavia porcellus, UniProt P97266); assay: Binding affinity was determined in a crude membrane preparation from guinea pig brain by displacement of [3H]DAMGO from Opioid receptor mu 1; assay type: cell membranes; how it was run: as §1
Sequence of Mu-type opioid receptor (P97266 whole entry): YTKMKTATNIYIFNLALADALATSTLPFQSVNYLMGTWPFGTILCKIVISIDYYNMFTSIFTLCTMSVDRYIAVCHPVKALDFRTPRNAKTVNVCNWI

Sequence of Kappa-type opioid receptor (P41144 whole entry): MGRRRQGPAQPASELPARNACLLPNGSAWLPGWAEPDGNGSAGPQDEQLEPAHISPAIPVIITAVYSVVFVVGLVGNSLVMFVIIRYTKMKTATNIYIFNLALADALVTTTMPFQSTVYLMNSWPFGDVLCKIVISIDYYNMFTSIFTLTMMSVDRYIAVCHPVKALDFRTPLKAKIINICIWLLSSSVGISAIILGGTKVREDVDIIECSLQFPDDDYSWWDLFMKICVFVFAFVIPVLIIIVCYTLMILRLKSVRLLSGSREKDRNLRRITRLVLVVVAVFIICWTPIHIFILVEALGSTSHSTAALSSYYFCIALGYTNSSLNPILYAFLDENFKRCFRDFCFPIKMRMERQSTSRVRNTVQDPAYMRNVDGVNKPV
Sequence of Opioid receptors; mu & delta (P35372 whole entry, looked up): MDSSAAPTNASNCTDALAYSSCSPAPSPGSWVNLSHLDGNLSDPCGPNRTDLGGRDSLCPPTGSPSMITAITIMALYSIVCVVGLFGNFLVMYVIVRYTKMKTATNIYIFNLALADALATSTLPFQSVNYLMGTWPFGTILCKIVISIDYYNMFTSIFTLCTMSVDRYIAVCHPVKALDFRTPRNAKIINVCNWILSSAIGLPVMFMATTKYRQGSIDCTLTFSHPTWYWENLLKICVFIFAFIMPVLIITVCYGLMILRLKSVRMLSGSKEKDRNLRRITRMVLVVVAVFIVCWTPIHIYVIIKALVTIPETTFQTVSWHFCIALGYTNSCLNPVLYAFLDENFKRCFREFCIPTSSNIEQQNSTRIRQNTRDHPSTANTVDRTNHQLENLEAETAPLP
Sequence of Opioid receptors; mu & delta (P41143 whole entry, looked up): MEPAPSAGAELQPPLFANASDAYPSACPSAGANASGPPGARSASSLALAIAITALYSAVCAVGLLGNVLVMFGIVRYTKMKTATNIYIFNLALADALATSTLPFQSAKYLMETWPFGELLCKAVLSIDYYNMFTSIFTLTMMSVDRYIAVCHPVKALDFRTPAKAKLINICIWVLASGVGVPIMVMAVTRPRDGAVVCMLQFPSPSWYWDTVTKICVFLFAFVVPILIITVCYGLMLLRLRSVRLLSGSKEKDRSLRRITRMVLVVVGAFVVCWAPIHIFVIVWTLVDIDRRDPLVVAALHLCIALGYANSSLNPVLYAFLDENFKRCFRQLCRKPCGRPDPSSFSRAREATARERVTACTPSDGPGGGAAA

SMILES	Ki [1] [µM]	Selectivity ratio [2]	Ki (Mu-type opioid receptor) [µM]
O=C1/C(=C/c2ccccc2)C[C@@]2(O)[C@H]3Cc4ccc(O)c5c4[C@@]2(CCN3CC2CC2)[C@H]1O5 [BNTX]	0.048	4	0.026
O=C1/C(=C\c2ccc(-c3ccccc3)cc2)C[C@@]2(O)[C@H]3Cc4ccc(O)c5c4C2(CCN3CC2CC2)[C@H]1O5	0.4	4.2	0.21
O=C1/C(=C/c2ccc(-c3ccccc3)cc2)C[C@@]2(O)[C@H]3Cc4ccc(O)c5c4C2(CCN3CC2CC2)[C@H]1O5	0.19	0.6	0.05
O=C1/C(=C/c2cccc3ccccc23)C[C@@]2(O)[C@H]3Cc4ccc(O)c5c4C2(CCN3CC2CC2)[C@H]1O5	0.12	7.5	0.036
O=C1/C(=C/c2c3ccccc3cc3ccccc23)C[C@@]2(O)[C@H]3Cc4ccc(O)c5c4C2(CCN3CC2CC2)[C@H]1O5	0.17	6.4	0.11
CC(C)CN1CCC23c4c5ccc(O)c4O[C@H]2C(=O)/C(=C\c2ccc4ccccc4c2)C[C@@]3(O)[C@H]1C5		3	
O=C1/C(=C\c2cccc3ccccc23)C[C@@]2(O)[C@H]3Cc4ccc(O)c5c4C2(CCN3CC2CC2)[C@H]1O5	0.037	15	0.011
O=C1/C(=C/c2ccc3ccccc3c2)C[C@@]2(O)[C@H]3Cc4ccc(O)c5c4C2(CCN3CC2CC2)[C@H]1O5	0.074	0.6	0.023
O=C1/C(=C\c2c3ccccc3cc3ccccc23)C[C@@]2(O)[C@H]3Cc4ccc(O)c5c4C2(CCN3CC2CC2)[C@H]1O5	0.1	14	0.034
O=C1/C(=C\c2ccccc2)C[C@@]2(O)[C@H]3Cc4ccc(O)c5c4[C@@]2(CCN3CC2CC2)[C@H]1O5	0.034	8.6	0.033
